Target: Substance-P receptor (Cavia porcellus) (UniProt P30547)
Assay: Antagonist activity at guinea pig NK1 receptor assessed as effect on ileum contractions
Type: functional, tissue-based
In short: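 Guinea pig ileum in organ bath with Tyrode's solution, 32 °C, gassed 95% O2/5% CO2, resting tension 1 g, 20 min equilibration. Pretreated 10 min with at least three concentrations of test compound in DMSO, then cumulative substance P concentration-response curve versus substance P control curve. KB by Schild method; means, n = 3–5.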

Sequence of Substance-P receptor (Cavia porcellus) (P30547 whole entry): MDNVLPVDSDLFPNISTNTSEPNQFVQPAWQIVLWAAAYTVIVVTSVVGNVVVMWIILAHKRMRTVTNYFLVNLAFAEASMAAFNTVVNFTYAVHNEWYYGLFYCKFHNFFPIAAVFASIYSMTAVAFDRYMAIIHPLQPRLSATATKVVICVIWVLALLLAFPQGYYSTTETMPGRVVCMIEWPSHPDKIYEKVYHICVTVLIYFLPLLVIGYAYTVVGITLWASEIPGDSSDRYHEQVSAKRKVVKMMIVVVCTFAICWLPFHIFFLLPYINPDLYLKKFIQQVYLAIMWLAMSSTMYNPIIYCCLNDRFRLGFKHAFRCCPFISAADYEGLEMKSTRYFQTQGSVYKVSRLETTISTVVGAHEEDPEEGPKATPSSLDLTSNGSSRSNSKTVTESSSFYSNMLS

Structure (SMILES) | Kb [nM]
Cc1ccccc1-c1nc(N(C)C)nc2c1C(=O)N(Cc1cc(C(F)(F)F)cc(C(F)(F)F)c1)CCCO2 | 0.679
CC(=O)N1CCN(c2nc3c(c(-c4ccccc4C)n2)C(=O)N(Cc2cc(C(F)(F)F)cc(C(F)(F)F)c2)C[C@H](C)CO3)CC1 | 0.139
CC(=O)N1C(C)CN(c2nc3c(c(-c4ccccc4C)n2)C(=O)N(Cc2cc(C(F)(F)F)cc(C(F)(F)F)c2)CCCO3)CC1C (configuration not stated) | 0.679
CC(=O)N1C(C)CN(c2nc3c(c(-c4ccccc4C)n2)C(=O)N(Cc2cc(C(F)(F)F)cc(C(F)(F)F)c2)C[C@H](C)CO3)CC1C (some centres not stated) | 0.217
Cc1ccccc1-c1nc(N(C)C)nc2c1C(=O)N(Cc1cc(C(F)(F)F)cc(C(F)(F)F)c1)C[C@H](C)CO2 | 0.427
CC(=O)N1CCN(c2nc3c(c(-c4ccccc4C)n2)C(=O)N(Cc2cc(C(F)(F)F)cc(C(F)(F)F)c2)C[C@@H](C)CO3)CC1 | 0.345
Cc1ccccc1-c1ncnc2c1C(=O)N(Cc1cc(C(F)(F)F)cc(C(F)(F)F)c1)C[C@@H](C)CO2 | 162
Cc1ccccc1-c1ncnc2c1C(=O)N(Cc1cc(C(F)(F)F)cc(C(F)(F)F)c1)CCCO2 | 11.6
CC(=O)N1C(C)CN(c2nc3c(c(-c4ccccc4C)n2)C(=O)N(Cc2cc(C(F)(F)F)cc(C(F)(F)F)c2)C[C@@H](C)CO3)CC1C (some centres not stated) | 0.545
CC(=O)N1CCN(c2nc3c(c(-c4ccccc4C)n2)C(=O)N(Cc2cc(C(F)(F)F)cc(C(F)(F)F)c2)CCCO3)CC1 | 0.105
Cc1ccccc1-c1nc(N(C)C)nc2c1C(=O)N(Cc1cc(C(F)(F)F)cc(C(F)(F)F)c1)C[C@@H](C)CO2 | 52.9
Cc1ccccc1-c1ncnc2c1C(=O)N(Cc1cc(C(F)(F)F)cc(C(F)(F)F)c1)C[C@H](C)CO2 | 12.6
